Assays:
A2780 = experiment: Antiproliferative activity against human A2780 cells assessed as reduction in cell viability incubated for 48 hrs by Alamar blue assay; assay type: functional, cell-based; details: A2780, 48 h
Plasmodium falciparum = experiment: Antiplasmodial activity against Plasmodium falciparum Dd2 assessed as reduction in parasite viability incubated for 72 hrs by SYBR Green I dye based assay; assay type: functional, organism-based; details: Dd2, 72 h
Method in brief: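 Ring-stage parasite cultures at 1% parasitemia and 1% hematocrit, exposed to samples for 72 h at 37 °C under 5% CO2/5% O2/90% N2. Viability read by DNA quantitation with SYBR Green I in lysis buffer (0.33 μL dye per mL, 25 μL added). IC50 by nonlinear regression curve fitting; mean ± SD of three independent experiments.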

[1] = Selectivity index, ratio of IC50 for antiproliferative activity against human A2780 cells to IC50 for antiplasmodial activity against Plasmodium falciparum Dd2; assay type: functional

SMILES	IC50 (A2780) [µM]	IC50 (Plasmodium falciparum) [µM]	Ratio IC50 [1]
C=C(C)CCC(Cc1c(O)cc(O)c(C(=O)[C@@H](C)CC)c1O)/C(C)=C/CC=C(C)C (stereo partly drawn)	7	12	–
CC[C@H](C)C(=O)c1c(O)cc(O)c(CC(CCC(C)(C)O)/C(C)=C/CC=C(C)C)c1O (stereo partly drawn)	–	8.3	–
CC[C@H](C)C(=O)c1c(O)cc(O)c(CC2=C(C)[C@@H](CC=C(C)C)C(C)(C)CC2)c1O	4.5	4.7	–
CC[C@H](C)C(=O)c1c(O)cc2c(c1O)C[C@@H]1C(C)(C)CCC[C@@]1(C)O2 (relative stereo)	–	14.1	–
C[C@@H]1CC[C@H]2[C@@H](C)C(=O)O[C@@H]3O[C@@]4(C)CC[C@@H]1[C@]32OO4 [ARTEMISININ]	–	0.0085	–

The remaining molecules from weak to strong by IC50 (A2780), led by results:

IC50 (A2780) [µM]	SMILES	IC50 (Plasmodium falciparum) [µM]	Ratio IC50 [1]
19.7	CC(C)=CCC/C(C)=C/CC/C(C)=C/CC[C@]1(C)CCc2cc(O)cc(C)c2O1 [DELTA-TOCOTRIENOL]	5.3	–
16.4	CC(C)=CCC/C(C)=C/Cc1c(O)cc(O)c(C(=O)C(C)C)c1O	12.5	–
15.2	C=C1[C@@H](Cc2c(O)cc(O)c(C(=O)[C@@H](C)CC)c2O)CCC(C)(C)[C@@H]1CC=C(C)C	0.8	20
12.4	CCC(C)C(=O)c1c(O)cc(O)c(C/C=C(\C)CCC=C(C)C)c1O (stereo not drawn)	–	–
10	CCC(C)C(=O)c1c(O)cc(O)c2c1O[C@](C)(CCC=C(C)C)[C@@H](O)C2 (stereo partly drawn) [EMPETRIKARINOL B]	–	–
6.4	CC[C@H](C)C(=O)c1c(O)cc(O)c(CCC(C)(O)CCC=C(C)C)c1O (stereo partly drawn)	5.4	–
